Tests used:
[1] = tested on: BRAF V600E monomers (SK-MEL-239); assay: p-ERK Western blot, 1 hr drug treatment; format: cell-based; settings: p-ERK/total ERK by densitometry, calculated from the curves in Figure 1
How it was run: (§1)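 SK-MEL-239 and SK-MEL-239 C4 cells (DMEM, glutamine, antibiotics, 10% FBS) were exposed 1 hr to 0–30,000 nM test compound (0,10,30,100,300,1000,3000,10,000, 30,000 nM). Whole-cell lysates were Western blotted, and p-ERK/total ERK was quantified by densitometry and normalized to untreated cells. IC75 is the concentration giving 75% inhibition on the response curve; 4 independent repeats, mean±s.d.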

[2] = tested on: p61 BRAF V600E homodimers (SK-MEL-239 C4); assay: p-ERK Western blot, 1 hr drug treatment; format: cell-based
How it was run: as §1

[3] = tested on: NRAS Q61R activation of WT RAF dimers (SK-MEL-2); assay: p-ERK Western blot, 1 hr drug treatment; format: cell-based; settings: Homo sapiens, SK-MEL-2, read-out: IC50 for p-ERK in SK-MEL-2 cells
How it was run: (§2)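 SK-MEL-2 (RPMI, 10% FBS) or primary keratinocytes (Dermal Cell Basal Medium + keratinocyte growth kit) were exposed 1 hr to 0–30,000 nM compound (nine points, 10 to 30,000 nM). Lysates were Western blotted, and p-ERK/total ERK was quantified by densitometry and normalized to untreated cells. IC50 is the concentration giving 50% inhibition on the response curve; n=4, mean±s.d.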

[4] = tested on: WT RAS/RAF (primary keratinocytes); assay: p-ERK Western blot, 1 hr drug treatment; format: cell-based; settings: Keratinocyte, read-out: IC50 for p-ERK in keratinocytes
How it was run: as §2

[5] = biological target: RAS-dependent full length BRAF/BRAF dimers (Homo sapiens, UniProt P15056); assay: RAF dimer immunoprecipitation in 293H; format: cell-based
BRAF/CRAF dimers = BRAF/CRAF dimers (Homo sapiens, UniProt P04049); assay: RAF dimer immunoprecipitation in 293H; format: cell-based
BRAF/CRAF dimers, sequence (P04049 whole entry): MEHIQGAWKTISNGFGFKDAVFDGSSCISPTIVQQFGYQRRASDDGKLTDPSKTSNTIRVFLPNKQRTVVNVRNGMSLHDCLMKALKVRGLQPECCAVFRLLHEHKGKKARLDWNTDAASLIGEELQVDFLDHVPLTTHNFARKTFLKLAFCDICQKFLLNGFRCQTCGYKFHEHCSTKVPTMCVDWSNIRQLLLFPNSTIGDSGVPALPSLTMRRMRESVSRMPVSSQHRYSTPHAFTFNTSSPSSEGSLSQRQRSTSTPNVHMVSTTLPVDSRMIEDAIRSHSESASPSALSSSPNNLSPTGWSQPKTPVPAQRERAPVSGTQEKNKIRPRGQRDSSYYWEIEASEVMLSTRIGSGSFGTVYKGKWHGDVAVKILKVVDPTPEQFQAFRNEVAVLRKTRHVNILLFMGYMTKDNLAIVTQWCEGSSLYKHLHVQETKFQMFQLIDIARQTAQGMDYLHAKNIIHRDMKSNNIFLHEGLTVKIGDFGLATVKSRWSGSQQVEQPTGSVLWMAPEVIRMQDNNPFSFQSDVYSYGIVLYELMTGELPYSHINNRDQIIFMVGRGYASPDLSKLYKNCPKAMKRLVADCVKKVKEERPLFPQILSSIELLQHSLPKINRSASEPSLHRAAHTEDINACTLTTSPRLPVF
How it was run: (§3)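 293H cells with inducible NRAS Q61K co-expressed V5- and FLAG-tagged pairs: BRAF/BRAF, p61 BRAF/p61 BRAF, CRAF-V5/BRAF-FLAG, catC-V5/p61 BRAF-FLAG, CRAF/CRAF or catC/catC. Cells were exposed 1 hr to increasing test compound concentrations, and lysates were immunoprecipitated with anti-V5 agarose. Blots were probed with anti-V5/anti-FLAG. Pulled-down tagged proteins were quantified by densitometry, normalized to untreated cells and plotted as response curves; 3 independent repeats.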

[6] = biological target: RAS-independent BRAF dimers (p61 BRAF) (Homo sapiens, UniProt P15056); assay: RAF dimer immunoprecipitation in 293H; format: cell-based; settings: read-out: IC50 for decrease of dimer levels, p61 BRAF; 1hr; IP/Western blot
How it was run: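 293H cells carried doxycycline-inducible NRAS Q61K introduced by retrovirus. They were transfected with Lipofectamine 2000 (DNA:reagent 1:3) to co-express V5- and FLAG-tagged full-length BRAF or p61 BRAF pairs. Cells were exposed to increasing test-compound doses for 1 hr, then lysed, and lysates were immunoprecipitated with anti-V5 agarose (1:200). Blots were probed with anti-V5 and anti-FLAG. Pulled-down FLAG and V5 proteins were quantified by densitometry and normalised to untreated cells.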

[7] = biological target: RAS-dependent full length CRAF dimers (Homo sapiens, UniProt P04049); assay: RAF dimer immunoprecipitation in 293H; format: cell-based; settings: concentrations as high as 10uM
RAS-dependent full length CRAF dimers, sequence (P04049 whole entry): as above
RAS-dependent full length CRAF dimers, sequence (P04049 whole entry): as above
How it was run: as §3

[8] = tested on: RAS-independent truncated CRAF (Cat C) homodimers; assay: RAF dimer immunoprecipitation in 293H; format: cell-based; settings: concentrations as high as 10uM
How it was run: as §3

[9] = tested on: RAS-dependent ARAF homo-or heterodimers; assay: RAF dimer immunoprecipitation in 293H; format: cell-based; settings: 1hr
[10] = tested on: Class 2 BRAF mutant homodimers; assay: RAF dimer immunoprecipitation in 293H cells; format: cell-based; settings: 1hr, increasing doses
[11] = tested on: Class 3 BRAF mutant heterodimers; assay: RAF dimer immunoprecipitation in 293H cells; format: cell-based; settings: 1hr, increasing doses
p61 BRAF V600E dimers = assay: ERK signaling in SKBR3 cells ectopically expressing RAF proteins; format: cell-based; settings: 1hr
How it was run: (§4)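 SKBR3 cells (DMEM/F12 + 10% FBS) were transfected the day after seeding (Lipofectamine 2000, DNA:lipid 1:3) with plasmids for the indicated RAF proteins or empty pcDNA3. After 24 h, RAF-transfected cells got 1 uM lapatinib to suppress endogenous RAF activity; vector cells got DMSO. Test compound was then added at increasing doses for 1 hr. Protein expression and phosphorylation were read by Western blot; 3–4 independent repeats.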

p61 WT BRAF dimers = assay: as above; format: cell-based; settings: 1hr
How it was run: as §4

BRAF V600E monomers = assay: as above; format: cell-based; settings: 1hr
How it was run: as §4

[12] = tested on: activated CRAF homodimers; assay: as above; format: cell-based; settings: 1hr
How it was run: as §4

[13] = tested on: HeLa cells (WT RAS and RAF) with BRAF overexpression; assay: ERK signaling in HeLa cells stably expressing RAF; format: cell-based; settings: 1hr
[14] = tested on: HeLa cells (WT RAS and RAF) with CRAF overexpression; assay: ERK signaling in HeLa cells stably expressing RAF; format: cell-based; settings: 1hr
BRAF knockout MEF cells = assay: p-MEK/p-ERK in RAF knockout MEF cells; format: cell-based, Mouse; settings: 1hr
How it was run: (§5)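 Wild-type control MEFs and ARAF, BRAF or CRAF knockout MEFs (from a conditional RAF knockout line) were exposed 1 hr to increasing test compound concentrations. Western blot measured p-MEK, MEK, p-ERK and ERK. p-MEK/MEK and p-ERK/ERK were quantified by densitometry, normalized to untreated cells and plotted as response curves (mean±s.d.). Cellular experiments were repeated at least three times.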

CRAF knockout MEF cells = assay: p-MEK/p-ERK in RAF knockout MEF cells; format: cell-based, Mouse; settings: 1hr
How it was run: as §5

ARAF knockout MEF cells = assay: p-MEK/p-ERK in RAF knockout MEF cells; format: cell-based, Mouse; settings: 1hr
How it was run: as §5

[15] = tested on: RAF-null MEFs expressing ARAF; assay: ERK signaling in RAF-null MEFs expressing one RAF isoform; format: cell-based, Mouse; settings: 1hr
How it was run: (§6)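 RAF-less MEFs came from Araflox/lox;Braflox/lox;Craflox/lox;RERT ert/ert MEFs. Doxycycline-inducible wild-type ARAF, BRAF or CRAF was transduced retrovirally without 4-OHT and selected with puromycin/hygromycin. Cells were then infected with Adeno-Cre (MOI 100) and cultured in 1 uM 4-OHT plus 50 ng/ml doxycycline. GFP-positive cells were sorted after 2 weeks. Loss of endogenous RAF and induced expression were confirmed by genomic PCR and Western blot.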

[16] = tested on: RAF-null MEFs expressing BRAF; assay: as above; format: cell-based, Mouse; settings: 1hr
How it was run: as §6

[17] = tested on: RAF-null MEFs expressing CRAF; assay: as above; format: cell-based, Mouse; settings: 1hr
How it was run: as §6

[18] = tested on: Class 1 (BRAF V600 mutants) monomers (A375, SK-MEL-239 and MDST-8); assay: ERK signaling in a panel of cell lines, 1 hour; format: cell-based
[19] = tested on: Class 2 BRAF mutants (SK-MEL-239 C4, SK-MEL-246, JVM-3, and 22RV1); assay: ERK signaling in a panel of cell lines, 1 hour; format: cell-based
[20] = tested on: Class 3 mutants (H508 and H1666); assay: ERK signaling in a panel of cell lines, 1 hour; format: cell-based
[21] = tested on: WT RAF driven by either WT or mutant RAS (A549, SK-MEL-285, BEAS-2B and melanocytes); assay: ERK signaling in a panel of cell lines, 1 hour; format: cell-based
How it was run: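 Cells cultured as follows: SK-MEL-285 in RPMI with 10% FBS; BEAS-2B in BEBM medium; primary melanocytes in Dermal cell basal medium with melanocyte growth kit; A549 in DMEM with glutamine, antibiotics and 10% FBS. Pathway status read by Western blot for p-MEK1/2, p-ERK1/2, MEK1/2 and ERK1/2 (primary 1:1,000; HRP secondary 1:5,000). Cellular experiments repeated at least three times.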

[22] = Tolerability in nude mice; format: in vivo; settings: doses up to 100mg/kg daily
[23] = PLX8394 concentration in tumor samples; format: in vivo, Mice; settings: single dose of 50mg/kg (i.p.), A375 xenograft tumor tissue
How it was run: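 Melanoma xenograft tumours were collected at several time points after a single 50 mg/kg dose. Fresh tissue (50–150 mg) was snap-frozen in an ethanol–dry ice bath, homogenised and protein-precipitated. Samples were quantified by LC-MS/MS with an internal standard and a 15–50000 ng/mL calibration range. Standards were made by spiking untreated homogenate, and QC samples spanned the range.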

A375 Xenograft tumors = assay: ERK pathway inhibition in A375 xenograft tumors after a single dose; format: in vivo, Mice; settings: single dose of 50mg/kg
[24] = tested on: A375 cells with overexpression of BRAF V600E; assay: A375 xenograft with doxycycline-induced BRAF V600E overexpression; format: in vivo, nude mice; settings: vemurafenib 75mg/kg BID, PLX8394 50mg/kg BID
How it was run: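 A375 cells carrying a retroviral tet-regulated BRAF V600E or NRAS Q61K construct (kept in 50 ug/ml hygromycin and 0.2 ug/ml puromycin). 5 million cells were injected s.c. into nude mice fed doxycycline food. At 100 mm3, mice stayed on doxycycline food and received vehicle, reference RAF inhibitor 75 mg/kg BID or test compound 50 mg/kg BID. Tumour size was tracked (n=5; mean±s.d.; two-tailed unpaired t-test).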

[25] = tested on: BRAF K601E CRC PDX tumors; assay: Colorectal cancer PDX model; format: in vivo, NSG mice; settings: vemurafenib 75mg/kg BID, PLX8394 50mg/kg BID
BRAF G466V PDX tumors = assay: Colorectal cancer PDX model; format: in vivo, NSG mice; settings: Cetuximab 50 mg/kg IP twice weekly, vemurafenib 75 mg/kg BID, PLX8394 50 mg/kg BID
BRAF V600E monomer = settings: cited from earlier work
first site of RAF dimers = settings: cited from earlier work
[26] = tested on: second site of RAF dimers; settings: read-out: IC50 of binding to the second site of RAF dimers; cited from earlier work

## O=C(c1c(F)ccc(NS(=O)(=O)N2CC[C@@H](F)C2)c1F)c1c[nH]c2ncc(-c3cnc(C4CC4)nc3)cc12 [PLX8394]
[1]
  IC75 of p-ERK in SK-MEL-239: 39 nM
[2]; 1 hr, p-ERK/total ERK by densitometry, calculated from the curves in Figure 1
  IC75 of p-ERK in SK-MEL-239 C4: 158 nM
[2]; SK-MEL-239 C4, 1 hr
  concentration that inhibits p61 dimers: 100~300 nM
[3]
  IC50: > 20000 nM
[4]
  IC50: > 20000 nM
[5]
  IC50: 100 to 300 nM
[5]; 1uM, 293H cells
  time to reduction in BRAF-containing dimers after drug treatment: ≤ 15 min
BRAF/CRAF dimers
  IC50: 100 to 300 nM
[6]
  IC50: 100 to 300 nM
[7]
  effect on full length CRAF dimer levels: no effect
[8]
  effect on truncated CRAF (Cat C) homodimer levels: no effect
[9]
  disruption of ARAF homo- or heterodimers: didn’t disrupt
[10]
  disruption of Class 2 BRAF mutant homodimers: disrupts
[11]
  disruption of Class 3 BRAF mutant heterodimers: disrupts
p61 BRAF V600E dimers
  doses required to inhibit p61 BRAF V600E dimers: 100 to 300 nM
p61 WT BRAF dimers
  doses required to inhibit p61 WT BRAF dimers: 300 to 1000 nM
BRAF V600E monomers
  doses required to inhibit BRAF V600E monomers: 30 to 100 nM
[12]
  effect on ERK signaling in cells with activated CRAF homodimers: activated ERK signaling
[13]
  effect on ERK signaling, BRAF overexpression: sensitized ERK signaling to inhibition
[14]
  effect on ERK signaling, CRAF overexpression: activated the pathway
BRAF knockout MEF cells
  effect on ERK signaling, BRAF knocked out: induced ERK signaling
CRAF knockout MEF cells
  effect on ERK signaling, CRAF-knockout: inhibited signaling
ARAF knockout MEF cells
  effect on ERK signaling, ARAF knockout: minimal effects
[15]
  effect on ERK signaling, cells expressing only ARAF: activated
[16]
  effect on ERK signaling, cells expressing only BRAF: inhibited
[17]
  effect on ERK signaling, cells expressing only CRAF: activated
[18]
  concentrations inhibiting ERK signaling driven by Class 1 monomers: 30 to 100 nM
[19]
  concentrations inhibiting ERK signaling in cells expressing Class 2 BRAF mutants: 100 to 1000 nM
[20]
  concentrations inhibiting Class 3 mutants driven signaling: 1 to 10 µM
[21]
  effect on ERK signaling in cells with WT RAF: almost no effect on ERK signaling or caused slight activation
[22]
  tolerability: well tolerated
[23]
  time of highest drug concentrations in melanoma xenografts: 7 h
A375 Xenograft tumors
  time of maximum inhibition of signaling after dosing: 2 to 7 h
  time of return of signaling to baseline: ≤ 24 h
[24]
  response of ERK signaling and tumor growth, BRAF V600E amplified: sensitive
[25]
  tumor growth response, single RAF inhibitor: partially inhibited
BRAF G466V PDX tumors
  response of ERK signaling and tumor growth: insensitive

## COC(=O)N[C@@H](C)CNc1nccc(-c2cn(C(C)C)nc2-c2cc(Cl)cc(NS(C)(=O)=O)c2F)n1 [encorafenib]
BRAF V600E monomer
  off-rate from BRAF V600E monomers: > 24 h
BRAF V600E monomer; read-out: IC50 of binding to the BRAF V600E monomer
  IC50: 14 nM
First site of RAF dimers; cells pretreated 1 hour, washed out
  time the drug remains bound to the other site after washout: up to 24 hours
First site of RAF dimers; read-out: IC50 of binding to first site of RAF dimers
  IC50: 14 nM
[26]
  IC50: 287 nM

Source: paper PMC6404779 (Nature medicine, 2018)
